Active and inactive are the calls of the source. The calls are words filed in the database; no cut-off is given here.
Assays:
[1] = Antioxidant activity assessed as AAPH radical scavenging activity after 3 hrs; format: functional
Outline: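 Ethyl linoleate (50 mM) oxidized with AAPH (10 mM) in 0.3 M Tween 20/0.05 M phosphate buffer (pH 7.4) micelles; test sample 0.10 mM final (from DMSO stock). Incubation 37 °C, dark, with shaking, 3 h. Aliquot quenched into methanolic trolox; ethyl linoleate hydroperoxide quantified by reverse-phase HPLC at 234 nm from a peak-area calibration equation.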

[2] = tested on: Radical scavenging activity; assay: Antioxidant activity assessed as DPPH radical scavenging activity; format: functional
Outline: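 Test sample at 20 µM final mixed with DPPH (0.1 mM); stood 0.5 h at 25 °C, then absorbance read at 517 nm. Activity expressed as decrease of absorbance: DPPH blank minus (DPPH + sample) plus sample-only absorbance.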

| SMILES | Activity [1] | Activity [2] |
| --- | --- | --- |
| COc1cc(C[C@H]2COC[C@@H]2C(=O)c2ccc(O)c(OC)c2)ccc1O | Active | Active |
| COc1cc(C(O)[C@H]2COC[C@@H]2[C@@H](O)c2ccc(O)c(OC)c2)ccc1O (single isomer, unassigned) | Active | Active |
| COc1cc(C[C@H]2COC(=O)[C@@H]2Cc2ccc(O)c(OC)c2)ccc1O | Active | Active |
| COc1cc([C@@H]2c3cc(O)c(OC)cc3C[C@H]3COC[C@H]32)ccc1O | Active | Active |
| COc1cc(C[C@H]2COC[C@@H]2[C@@H](O)c2ccc(O)c(OC)c2)ccc1O | Active | Active |
| COc1cc(C[C@H]2COC[C@@H]2[C@H](O)c2ccc(O)c(OC)c2)ccc1O | Active | Active |
| COc1cc(C[C@H]2COC[C@@H]2Cc2ccc(O)c(OC)c2)ccc1O | Active | Active |
| COc1cc([C@@H](O)[C@H]2COC[C@@H]2[C@H](O)c2ccc(O)c(OC)c2)ccc1O | Active | Active |
